# Experimental data from different studies.
# Compare with care: the assays were run in different laboratories.
# Target: Cannabinoid receptor 1 (CNR1, Homo sapiens, UniProt P21554)
Compound,assay,setting,endpoint,value
CCCCC/C=C\C/C=C\C/C=C\C/C=C\CCCC(=O)N[C@H](C)CO,"ligand displacement, radioligand",cell membranes,Ki,19.8 nM
CC(C)C(NC(=O)c1nn(Cc2ccc(F)cc2)c2ccccc12)C(N)=O (centres unmarked),"calcium signal, agonist",,EC50,3.44 nM
CCOC(=O)[C@H](CSC)NC(=O)c1ccc(C2CC2)c(Cc2ccc(F)cc2)n1,"ligand displacement, radioligand",cell membranes,Ki,19 nM
C/C(N)=N\C(=N/S(=O)(=O)c1ccc(C(F)(F)F)cc1)N1C[C@H](c2ccccc2)C(c2ccc(Cl)cc2)=N1,"ligand displacement, radioligand",,Ki,1.2 nM
Cc1ccc(OC(C)(C)C(=O)N[C@@H](C)[C@@H](Cc2ccc(OCCF)cc2)c2cccc(C#N)c2)nc1,"ligand displacement, radioligand",,Ki,0.1 nM
CCCCCc1cc(O)c2c(c1)OC(C)(C)[C@@H]1CC=C(C)[C@H](O)[C@@H]21,"ligand displacement, radioligand",cell membranes,Ki,31 nM
CCOC(=O)C(CC)(CCCSCCOCCOCCNc1ccc([N+](=O)[O-])c2nonc12)NC(=O)c1ccc(C2CC2)c(Cc2ccc(F)cc2)n1 (racemic),"cAMP, agonist",,EC50,600 nM
CCCCCn1cc(C(=O)C2C(C)(C)C2(C)C)c2ccccc21,"GTPγS binding, agonist, radiometric",cell membranes,EC50,98 nM
C=C(C)[C@@H]1CCC(C)=C[C@H]1c1c(O)cc(CCC)cc1O,"ligand displacement, radioligand",cell membranes,Ki,503 nM
O=C(c1ccc2c(c1)c1ccccc1n2CCN1CCOCC1)c1cc2ccccc2[nH]1,"ligand displacement, radioligand",cell membranes,Ki,1200 nM
CCCCCc1cc(O)c(C/C=C(\C)CCC2OC2(C)C)c(O)c1 (centres unmarked),"ligand displacement, radioligand",cell membranes,Ki,> 10000 nM
CCOC(=O)C(CC)(CCCSCCOCCOCCOCCNC(=O)OC(C)(C)C)NC(=O)c1ccc(C2CC2)c(Cc2ccc(F)cc2)n1 (centres unmarked),"ligand displacement, radioligand",cell membranes,Ki,589 nM
CCCCCc1cc(O)c(C/C=C(\C)CCC=C(C)C)c(O)c1C(=O)O,"ligand displacement, radioligand",cell membranes,Ki,4530 nM
CCOC(=O)C(CCCOC)NC(=O)c1ccc(C2CC2)c(Cc2ccc(F)cc2)n1 (centres unmarked),"ligand displacement, radioligand",cell membranes,Ki,99 nM
